ChEMBL document CHEMBL1138498 (J Med Chem, 2009)
One block for each molecule: values may come before it.

Experiments:
Meriones unguiculatus [1] = test: Inhibition of GR-73632-induced foot tapping in po dosed Mongolian gerbil assessed as duration of repetitive hind foot tapping administered 1 hr before GR-73632 challenge; type: functional; settings: read-out: ID50 (the source's name)
Method in brief: (§1)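 Male Mongolian gerbils (45-70 g), at least seven per group, received vehicle or compound orally (10 mL/kg) at 1, 2, 4 or 8 h before icv GR73632 (3 pmol/5 µL). Foot tapping was then scored. Doses were compared by ANOVA with Dunnett's test.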

Meriones unguiculatus [2] = test: Inhibition of GR-73632-induced foot tapping in po dosed Mongolian gerbil assessed as duration of repetitive hind foot tapping administered 1 hr before GR-73632 challenge measured after 8 hrs; type: functional; settings: read-out: ID50 (the source's name); method in brief: as §1
Substance-P receptor [3] = biological target: T1, Substance-P receptor (Homo sapiens, UniProt P25103); test: Displacement of [3H]substance P from human recombinant NK1 receptor expressed in CHO cells; type: cell-based
T1 sequence (P25103 whole entry): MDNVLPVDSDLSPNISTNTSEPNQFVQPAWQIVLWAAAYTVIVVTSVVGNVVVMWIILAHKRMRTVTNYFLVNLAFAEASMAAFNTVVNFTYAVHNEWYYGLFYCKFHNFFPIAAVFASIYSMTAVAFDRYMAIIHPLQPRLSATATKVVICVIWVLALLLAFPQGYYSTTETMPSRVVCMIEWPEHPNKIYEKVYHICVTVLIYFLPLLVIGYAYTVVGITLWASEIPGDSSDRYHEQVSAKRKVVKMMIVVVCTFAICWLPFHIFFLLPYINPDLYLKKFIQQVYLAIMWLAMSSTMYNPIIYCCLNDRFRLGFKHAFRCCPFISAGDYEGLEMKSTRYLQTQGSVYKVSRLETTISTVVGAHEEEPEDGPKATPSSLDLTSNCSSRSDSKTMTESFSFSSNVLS

Meriones unguiculatus [4] = test: Inhibition of GR-73632-induced foot tapping in po dosed Mongolian gerbil assessed as duration of repetitive hind foot tapping administered 1 hr before GR-73632 challenge measured after 1 hr; type: functional; settings: read-out: ID50 (the source's name); method in brief: as §1
Meriones unguiculatus [5] = test: Inhibition of GR-73632-induced foot tapping in po dosed Mongolian gerbil assessed as duration of repetitive hind foot tapping administered 1 hr before GR-73632 challenge measured after 2 hrs; type: functional; settings: read-out: ID50 (the source's name); method in brief: as §1
Meriones unguiculatus [6] = test: Inhibition of GR-73632-induced foot tapping in po dosed Mongolian gerbil assessed as duration of repetitive hind foot tapping administered 1 hr before GR-73632 challenge measured after 4 hrs; type: functional; settings: read-out: ID50 (the source's name); method in brief: as §1
[7] = Bioavailability in rat; type: ADME, organism-based; settings: in vivo
[8] = Bioavailability in dog; type: ADME, organism-based, Canis lupus familiaris; settings: in vivo
[9] = Plasma clearance in rat; type: ADME, organism-based
[10] = Plasma clearance in dog; type: ADME, organism-based, Canis lupus familiaris
[11] = Half life in rat; type: ADME, organism-based; settings: in vivo
[12] = Half life in dog; type: ADME, organism-based, Canis lupus familiaris; settings: in vivo
[13] = Ratio of drug level in brain to plasma in rat at 1 mg/kg, iv after 5 mins
Substance-P receptor [14] = biological target: T1, Substance-P receptor; settings: CHO
Substance-P receptor [15] = biological target: T1, Substance-P receptor; settings: CHO; remark: listed apart in the source

Structure (SMILES): Cc1cc(F)ccc1[C@H]1CNCCN1C(=O)N(C)Cc1cc(C(F)(F)F)cc(C(F)(F)F)c1
ED50 (Meriones unguiculatus [1]): 0.2 mg/kg
ED50 (Meriones unguiculatus [2]): 0.3 mg/kg

Structure (SMILES): Cc1cc(F)ccc1[C@H]1CNCCN1C(=O)N(C)[C@H](C)c1cc(C(F)(F)F)cc(C(F)(F)F)c1 [VESTIPITANT]
ED50 (Meriones unguiculatus [1]): 0.014 mg/kg
ED50 (Meriones unguiculatus [2]): 0.027 mg/kg
ED50 (Meriones unguiculatus [4]): 0.014 mg/kg
ED50 (Meriones unguiculatus [5]): 0.007 mg/kg
ED50 (Meriones unguiculatus [6]): 0.002 mg/kg
bioavailability [7]: 44%
bioavailability [8]: 71%
clearance [9]: 19 mL/min/kg
clearance [10]: 15 mL/min/kg
half-life [11]: 5 h
half-life [12]: 11 h
Kp at 5 min [13]: 1.3
pKb (Substance-P receptor [14]): 9.87
T1/2 (Substance-P receptor [15]): 0.995 h

Structure (SMILES): CC(=O)O.Cc1cc(F)ccc1[C@H]1CNCCN1C(=O)N(C)[C@@H](C)c1cc(C(F)(F)F)cc(C(F)(F)F)c1
ED50 (Meriones unguiculatus [1]): 0.036 mg/kg

More lines, main results first:

Ki (Substance-P receptor [3]): 0.0501 nM
Structure (SMILES): COc1ccc(-n2nnnc2C(F)(F)F)cc1CN[C@H]1CCCN[C@H]1c1ccccc1 [VOFOPITANT]
ED50 (Meriones unguiculatus [1]): 0.6 mg/kg

Ki (Substance-P receptor [3]): 18.2 nM
Structure (SMILES): Cc1cc(F)ccc1[C@@H]1CNCCN1C(=O)N(C)Cc1cc(C(F)(F)F)cc(C(F)(F)F)c1
ED50 (Meriones unguiculatus [1]): 5.6 mg/kg

Ki (Substance-P receptor [3]): 1.29 nM
Structure (SMILES): Cc1cc(F)ccc1C1CNCCN1C(=O)N(C)Cc1cc(C(F)(F)F)cc(C(F)(F)F)c1 (racemic)

Ki (Substance-P receptor [3]): 8.71 nM
pKb (Substance-P receptor [14]): 8.56
Structure (SMILES): Cc1cc(F)ccc1N1CCNCC1C(=O)N(C)Cc1cc(C(F)(F)F)cc(C(F)(F)F)c1 (centres undefined)
